Assay results reported in paper PMC9540525 (Cancer, 2022).

How the values were obtained:
[1] = system: advanced or unresectable solid tumors, including NENs and R/R NHL; assay: Phase 1 study CC-90011-ST-001: efficacy; assay type: in vivo, human
Procedure, shortened: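 Phase 1 open-label multicenter study; adults with advanced NENs or R/R NHL. Test compound given orally once weekly in 28-day cycles (expansion: 60 mg); reductions and interruptions of up to 4 weeks allowed. Investigator-assessed response: RECIST 1.1 (solid tumors), IWG (NHL), PCWG3 (neuroendocrine prostate); FDG PET or PET/CT confirmed CR in FDG-avid tumors. Two-sided 95% Clopper–Pearson CIs; Kaplan–Meier medians.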

[2] = Phase 1 study: plasma pharmacokinetics, noncompartmental analysis; assay type: in vivo, human

COc1ccc(-c2c(-c3ccc(C#N)c(F)c3)nc(N3CCC(N)CC3)n(C)c2=O)cc1F [CC‐90011]
Best overall response: CR ([1]; dose escalation, n = 50): 1 (2.0) no. (%)
Best overall response: NE ([1]; dose escalation, n = 50): 4 (8.0) no. (%)
Best overall response: PD ([1]; dose escalation, n = 50): 22 (44.0) no. (%)
Best overall response: PR ([1]; dose escalation, n = 50): 1 (2.0) no. (%)
Best overall response: SD ([1]; dose escalation, n = 50): 22 (44.0) no. (%)
Best overall response: SD ≥4 months ([1]; dose escalation, n = 50): 8 (16.0) no. (%)
CBR [95% CI] ([1]; dose escalation, n = 50): 20 [10.0–33.7] %
ORR [95% CI] ([1]; dose escalation, n = 50): 4 [0.5–13.7] %
mOS [95% CI] ([1]; dose escalation, n = 50): 7.8 [6.1–20.1] months
mPFS [95% CI] ([1]; dose escalation, n = 50): 3.4 [1.7–3.7] months
patients with NENs with SD lasting ≥6 months / >6 months ([1]; dose escalation, grade ≥2 NENs): seven
treatment cycle in which the patient with CR was still ongoing ([1]; dose escalation, one patient with R/R MZL, as of April 2022): 58 cycle
patients with bronchial NENs with SD after nine or more cycles ([1]; dose expansion): three
Best overall response: CR ([1]; dose expansion, n=19): 0 (0.0) no. (%)
Best overall response: NE ([1]; dose expansion, n=19): 2 (11.0) no. (%)
Best overall response: PD ([1]; dose expansion, n=19): 7 (37.0) no. (%)
Best overall response: PR ([1]; dose expansion, n=19): 0 (0.0) no. (%)
CBR [95% CI] ([1]; dose expansion, n=19): 37 [16.3–61.6] %
ORR [95% CI] ([1]; dose expansion, n=19): 0 [0.0–17.6] %
mOS [95% CI] ([1]; dose expansion, n=19): 15.6 [7.0, NE] months
mPFS [95% CI] ([1]; dose expansion, n=19): 1.8 [1.1–5.4] months
treatment cycle in which the patient with SD was still ongoing ([1]; dose expansion, one patient with bronchial NENs, as of April 2022): 46 cycle
median PFS ([1]; patients with bronchial NENs): 4.6 months
accumulation with repeat dosing based on the AUC ([2]; dose expansion, 60 mg once per week): Negligible accumulation
time of peak CC-90011 concentration after treatment, approximate median ([2]; dose expansion, NEN, n = 16, 60 mg once per week): ~4 h
terminal half-life ([2]; in words): long terminal half‐life
